Results taken from ChEMBL document CHEMBL1127799, “Derivatives of a novel cyclopeptolide. 1. Synthesis, antifungal activity, and structure-activity relationships” (1994).
Converted amounts (≈) assume the structure as drawn.

How the values were obtained:
Format in all cases: functional
Candida albicans [1] = assay: Tested for minimum subinhibitory concentration against Candida albicans 26 (Candida albicans) at pH 4.5.
How it was run: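 Malt extract broth microdilution at initial pH 4.5, 1×10^3 CFU/0.2 mL well, final compound 0.05–100 μg/mL diluted from DMSO/Tween 80 stocks. Incubation was 48 h at 30 °C with macroscopic reading. MSIC was the lowest concentration causing visible growth inhibition in at least two of three triplicates.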

[2] = test system: Meyerozyma guilliermondii; assay: Tested for minimum inhibitory concentration against Candida guilliermondii 80 (C.g) at pH of 6.5.
How it was run: (§1)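 Broth microdilution in malt extract broth, initial pH 4.5 or 6.5, with 1×10^3 CFU per 0.2 mL well of thawed stored cultures. Compound stocks were made in 5% DMSO/0.2% Tween 80 and diluted to final 0.05–100 μg/mL. Plates were incubated 48 h at 30 °C and read macroscopically. MIC was the lowest concentration with no detectable growth. Vehicle-only wells served as controls.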

Candida albicans [3] = assay: Tested for minimum inhibitory concentration against Candida albicans 9 (Candida albicans) at pH 6.5.
How it was run: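 Broth microdilution in malt extract broth, initial pH 6.5, 1×10^3 CFU per 0.2 mL well, from liquid-nitrogen-stored Sabouraud cultures. Compound from 0.08% stock in 5% DMSO/0.2% Tween 80, final 0.05–100 μg/mL. Visual reading after 48 h at 30 °C. MIC = lowest concentration with no detectable growth. Vehicle-only negative controls.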

Candida albicans [4] = assay: Tested for minimum inhibitory concentration against Candida albicans 90 (Candida albicans) at pH 4.5.; how it was run: as §1

- MIC [2]: > 100 µg/mL
- MIC (Candida albicans [3]): > 100 µg/mL
- MIC (Candida albicans [4]): 3.12 µg/mL (≈ 2.77 µM)
Structure (SMILES): CC[C@@H](C)[C@H]1C(=O)NCC(=O)N(C)[C@@H](C(C)C)C(=O)N[C@@H](Cc2ccc(OC)cc2)C(=O)O[C@H](C)C(=O)N2CCCC[C@H]2C(=O)N(C)[C@@H](C(C)C)C(=O)N[C@@H](C(C)C)C(=O)N(C)[C@@H](CC(=O)O)C(=O)N(C)[C@@H]([C@@H](C)CC)C(=O)N1C
- MSIC (Candida albicans [1]): 0.78 µg/mL
